SR-BI DiI-HDL act: enhances SR-BI lipid uptake from DiI-HDL; activation, % at 12.5 µM; 320,000 compounds, 0.096% hits; AID 504775; CHO ldlA[mSR-BI] cells, DiI-HDL uptake fluorescence, 3 h; 100 = double the neutral-control signal;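 active = mean replicate activation of at least 60% and every replicate at or above 60%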
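Material – SR-BI-overexpressing, LDLR-lacking CHO cells · Medium – BSA-supplemented, HEPES-buffered Ham's F12, pH 7.4 · Doses – single concentration · Times – compound with DiI-HDL co-incubation, 3 h at 37 °C · Measured by – bottom-read fluorescence, 550/595 nm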
Yeast superoxide: lowers age-related superoxide in aged yeast cells. S. cerevisiae aged cells, superoxide DHE fluorescence; active compounds read low. superoxide response (% of plate mean), % at 10 µM. 330,000 compounds, 0.18% hits. AID 2690;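 active = superoxide response under a set limit, about three screen SD below normal, cut at about 65% in these data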;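 note: yeast aged for seven days with compound at 30 °C before DHE staining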
AHR act: activators of human aryl hydrocarbon receptor; AHR-responsive luciferase reporter cells, luminescence; activation, % at 5 µM; P35869; 320,000 compounds, 2.5% hits; in the data active = activation above about 47%
Target sequence (P35869 whole entry, looked up): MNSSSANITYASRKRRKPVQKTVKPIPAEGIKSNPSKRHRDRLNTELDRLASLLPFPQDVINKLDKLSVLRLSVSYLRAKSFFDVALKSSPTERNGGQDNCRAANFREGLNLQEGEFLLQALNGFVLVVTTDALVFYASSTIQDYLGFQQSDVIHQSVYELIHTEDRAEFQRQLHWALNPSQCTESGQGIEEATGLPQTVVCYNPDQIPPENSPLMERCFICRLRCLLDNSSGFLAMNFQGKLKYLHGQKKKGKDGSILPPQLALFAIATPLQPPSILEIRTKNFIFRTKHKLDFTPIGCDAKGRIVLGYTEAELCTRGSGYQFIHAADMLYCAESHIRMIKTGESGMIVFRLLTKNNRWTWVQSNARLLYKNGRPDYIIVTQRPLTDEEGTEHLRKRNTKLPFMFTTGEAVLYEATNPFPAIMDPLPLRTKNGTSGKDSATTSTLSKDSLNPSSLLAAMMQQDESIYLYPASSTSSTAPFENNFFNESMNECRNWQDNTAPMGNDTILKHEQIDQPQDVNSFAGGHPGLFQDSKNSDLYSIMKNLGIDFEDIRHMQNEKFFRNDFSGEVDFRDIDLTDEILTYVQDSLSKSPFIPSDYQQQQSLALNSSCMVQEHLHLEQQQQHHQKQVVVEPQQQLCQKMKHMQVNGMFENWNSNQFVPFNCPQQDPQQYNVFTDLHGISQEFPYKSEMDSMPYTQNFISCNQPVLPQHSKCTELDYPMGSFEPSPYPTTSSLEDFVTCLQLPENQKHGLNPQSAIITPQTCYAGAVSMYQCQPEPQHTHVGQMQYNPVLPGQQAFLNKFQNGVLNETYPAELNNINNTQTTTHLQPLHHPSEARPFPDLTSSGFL
SMARCA2 activ: SMARCA2 function activation, primary screen; MG213 cells, MMTV-luciferase reporter, dexamethasone, overnight; activation, % at 9.1 µM; 370,000 compounds, 1% hits; AID 652017; in the data active = activation above about 7.8%
Lipid droplet: modulators of hepatic lipid droplet formation; AID 1656; inhibition, % at 6.5 µM; 240,000 compounds, 0.4% hits; AML12 mouse hepatocytes, oleate lipid droplets, BODIPY imaging;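 active = lipid droplet intensity inhibited by at least 50%, with more than 500 cells counted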
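Technique: fluorescence imaging, 20x objective, two fields per well / Assay system: AML12 hepatocytes (mouse) / Measure: % inhibition of lipid droplet signal / Doses: 6.5 µM single-point dosing / Incubation: overnight exposure / Reagent: 100 µM oleic acid challenge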
SR-BI HDL uptake: blocks mouse SR-BI lipid uptake from DiI-HDL; ldlA[mSR-BI] CHO cells, DiI-HDL uptake fluorescence, 3 h; AID 488896; inhibition, % at 12.5 µM; 320,000 compounds, 0.96% hits;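 active = mean replicate inhibition of at least 70% and a set share of replicates each scoring 70 or more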
SMARCA2 conf: confirmation of SMARCA2 (BRM) function activators; 3,500 compounds, 30% hits; activation, % at 9.1 µM; AID 652260; shares compounds with SMARCA2 activ; MG213 cells, MMTV-luciferase with dexamethasone, luminescence, overnight; MG213 cells expressing E1A, Rb sequestered; DMSO wells 0%, reference activator 100%;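 active = activation above its plate's cutoff, the mean activation of tested wells plus 3 SD, cut at about 7.9% in these data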
VP16 Luc act: counter-screen for SMARCA2 activators: GAL4-VP16 luciferase reporter activation. 3,500 compounds, 41% hits. activation, % at 9.1 µM. shares compounds with SMARCA2 activ. AID 686939. HEK293 GAL4-VP16 pG5luc reporter, luciferase luminescence; scaled: DMSO wells 0%, SAHA wells 100%;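 active = activation above the solvent-only control well mean plus 3 SD, averaged across control plates, cut at about 5.2% in these data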
Hits are given with their value; – = inactive; · = not tested or not shown. Compounds with a hit are over-represented: about 4.3% of the library has one in this group of screens.

SMILES | SR-BI DiI-HDL act | Yeast superoxide | AHR act | SMARCA2 activ | Lipid droplet | SR-BI HDL uptake | SMARCA2 conf | VP16 Luc act
COC(=O)[C@]12C[C@H](CC(=O)NCc3cccc4ccccc34)C(=O)N(Cc3ccc(Cl)cc3Cl)C1=C[C@H](C1CCCC1)O[C@@H]2C | · | · | · | – | · | · | · | ·
Cn1c(/C=C/c2ccc(Cl)cc2)nc2ccccc2c1=O | – | – | 49 | 8.7 | – | – | – | 6.1
Cc1ccc2cc3c(N)c(C(=O)N4CCOCC4)sc3nc2c1 | – | – | – | 9.5 | · | – | 14.2 | 13.9
CCOC(=O)c1sc(N)c(C(=O)OCC)c1C | · | – | – | 22 | – | · | – | 7.5
O=C(COC(=O)c1cccnc1Cl)Nc1nc(-c2ccccc2)cs1 | – | – | – | 9.9 | – | – | – | –
Cc1[nH]c2ccccc2c1CC(=O)Nc1ccc(Oc2cccnc2)cc1 | · | · | · | – | · | · | · | ·
O=C(Nc1nccs1)c1cc(-c2ccccc2)nc2ccccc12 | – | – | – | – | – | – | · | ·
COc1ccc(C)cc1S(=O)(=O)N(CC(=O)O)c1ccccc1 | – | – | – | – | – | – | · | ·
Cc1ccc(/C=N/NC(=O)c2cc(C)oc2C)cc1 | · | – | – | – | – | · | · | ·
COC(=O)CN1CCN(C(=O)c2csc(-c3ccccc3)n2)CC1 | · | · | · | – | · | · | · | ·
CC(=O)c1ccc(OCCNS(=O)(=O)c2ccc(-n3cnnn3)c(C)c2)cc1 | – | – | – | – | – | – | · | ·
CCN1CCN(c2cc(C)c3cc(NC(=S)N4CCN(c5ccccc5)CC4)ccc3n2)CC1 | · | – | – | 9.1 | – | · | 26 | –
CCCC[C@H]1C2CC(OC(=O)NCc3ccc(Cl)cc3)C(C2)[C@H]2CCCCN21 (stereo partly specified) | · | · | · | – | · | · | · | ·
O=C(COC(=O)CCc1c[nH]c2ccccc12)Nc1ccccc1 | – | · | · | – | · | – | · | ·
CC(CCc1ccccc1)NC(=O)CN1CCN(c2ccccc2)CC1 (stereo unspecified) | – | – | – | 8.7 | – | – | – | –
COc1cc(S(=O)(=O)N2CCOCC2)cc(C(=O)c2nccn2C)c1OC | – | – | – | 9.3 | · | – | – | –
COc1cccc(N2CCN(CC(=O)Nc3ccccc3C(=O)NCCc3ccccc3)CC2)c1 | – | – | – | – | · | – | · | ·
COC(=O)[C@]12C[C@H](CC(=O)NCc3ccc(C)o3)C(=O)N(Cc3ccc(Cl)cc3Cl)C1=C[C@H](C(C)C)O[C@@H]2C1CC1 | · | · | · | – | · | · | · | ·
O=C1NC(c2ccc(Br)cc2)=N/C1=C/c1ccco1 | – | – | – | 8.1 | – | – | – | 10.7
CCOC(=O)C1=C(C)N=c2s/c(=C3\C(=O)Nc4ccccc43)c(=O)n2C1c1ccc2c(c1)OCO2 (stereo unspecified) | – | – | – | 11 | 59 | – | – | –
Cc1cc(N2CCN(C(=O)OC(C)(C)C)C[C@H]2C)ccc1N1CCS(=O)(=O)CC1 | · | · | · | – | · | · | · | ·
NC(=O)c1cccnc1Nc1cccc([N+](=O)[O-])c1 | – | – | – | 12.6 | – | – | 7.8 | 8.6
CCOC(=O)N1CCN(C(=O)C[C@H]2C[C@@]3(C(=O)OC)C(=C[C@H](COCc4ccccc4)O[C@@H]3C)N(CCC3=CCCCC3)C2=O)CC1 | · | · | · | – | · | · | · | ·
CN(C)CC(=O)N[C@@H]1CC[C@@H](CC(=O)NCCN2CCCCC2)O[C@@H]1CO | · | · | · | – | · | · | · | ·
CC(=O)N1C[C@@H](CO)[C@@H](N(C)C(=O)Nc2cccc3ccccc23)C[C@H]1c1ccccc1 | · | · | · | – | · | · | · | ·
SMILES | SR-BI DiI-HDL act | Yeast superoxide | AHR act | SMARCA2 activ | Lipid droplet | SR-BI HDL uptake | SMARCA2 conf | VP16 Luc act
C=CCN(C)CC#Cc1ccc(C)cc1 | · | · | · | – | · | · | · | ·
CCOc1ccc(NC(=S)NC(=O)c2ccco2)cc1 | – | – | – | 10.0 | – | – | – | 11.0
CCOC(=O)[C@]12CCCCC/C=C\1N(CCc1ccc(Cl)cc1)C(=O)[C@H]2CC(=O)NCc1cccs1 | · | · | · | – | · | · | · | ·
CC(=O)c1cccc(NC(=O)C2CCCC2)c1 | – | – | – | – | – | – | · | ·
Cc1ccc(NC(=S)Nc2cc(C)on2)cc1 | · | – | – | 8.6 | – | · | – | 13
C/C(CC(=O)Nc1ccc2c(c1)OCCO2)=N\NC(=O)c1ccccc1F | – | – | – | 8.7 | – | – | – | –
COc1ccccc1C(=O)NC1CCCCCCC1 | – | – | – | 8.0 | – | – | – | –
CNc1ccc(/C=C(\C#N)c2ccccn2)cc1[N+](=O)[O-] | – | – | – | 13 | – | – | 13 | 8.0
COCCNc1c(-c2cc3ccc(C)c(C)c3[nH]c2=O)nc2ccccn12 | – | – | – | 10.1 | – | – | 17.9 | 6.4
CC(=O)Nc1nc2ccccc2n1CCN1CCOCC1 | – | – | – | – | – | – | · | ·
Cc1cccc2nc(-c3cccc(NC(=O)c4ccc(Cl)cc4)c3)cn12 | – | – | – | – | – | – | · | ·
Cc1cccn2c(=O)c3cc(C(=O)NCCN4CCOCC4)c(=N)n(CCc4ccccc4)c3nc12 | · | – | – | 11 | · | · | – | –
CCNC(=O)N1C[C@H]2CON(C)[C@H]2C[C@H]1c1ccc(N2CCCCC2)cc1 | · | · | · | – | · | · | · | ·
CCCCNS(=O)(=O)CC1NCc2ccc(C)cc21 (stereo unspecified) | · | · | · | – | · | · | · | ·
Cn1cnc([N+](=O)[O-])c1S(=O)(=O)c1cccc(Cl)c1 | – | – | – | – | – | – | · | ·
Cc1ccccc1C(=O)N[C@@H](CC(C)C)C(=O)N1CCC[C@H]1C(=O)NCc1ccccc1 | · | · | · | – | · | · | · | ·
CCC(=O)Nc1cccc(-c2cn3ccccc3n2)c1 | – | – | – | – | – | – | · | ·
COc1ccc(CCNC(=O)c2cc3c(=O)n4ccccc4nc3n(C3CCCCC3)c2=N)cc1OC | – | – | – | 12 | – | – | – | –
COc1ccc(C(C(=O)N(C)C2CCCC2)N(Cc2ccc(F)cc2)C(=O)c2cc(C)[nH]n2)cc1OC (stereo unspecified) | · | · | · | 10.8 | · | · | – | –
Cc1ccc(S(=O)(=O)N(CC(=O)NC2CCC(C)CC2)c2cc(C)cc(C)c2)cc1 (stereo unspecified) | · | · | · | – | · | · | · | ·
CCc1ccc(/C=C2\Oc3ccc(C(=O)OC)cc3C2=O)cc1 | – | – | – | 10 | – | – | – | 6.5
COC(=O)C1=C(C)N(C)C(=NCC2CC2)NC1c1cccc(C(F)(F)F)c1 (stereo unspecified) | · | · | · | – | · | · | · | ·
Clc1ccc(-c2nnc(-c3ccco3)o2)cc1 | – | – | – | 12.9 | · | – | 8.0 | 8.3
CCCn1cc(C(=O)Nc2ccc(Oc3cccnc3)cc2)c2ccccc21 | · | · | · | – | · | · | · | ·
CCOC(=O)C(=CNCC(=O)O)C(=O)OCC | – | – | – | 11 | · | – | – | –
O=C(/C=C/c1ccco1)Nc1ccc(CN2CCOCC2)cc1 | – | – | – | 9.4 | – | – | 9.2 | 11
